# Laboratory results reported in article PMC2888972 (Molecular cancer therapeutics, 2009).
# Where two headings read alike, the source gives them in different places.
# Tests used:
# TA1535 = assay: Bacterial mutation
# WP2 uvrA = assay: Bacterial mutation
# TA98 = assay: Bacterial mutation
# TA100 = assay: Bacterial mutation
# Caki-1 cancer [1] = assay: Growth inhibition assay; type: cell-based, human; details: for efficacy (maximum growth inhibition observed): 1 to 12.5 µmol/L; for EC50: read-out: potency (EC50, concentration needed to induce half maximal efficacy)
# In short: (§1)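 Stock is 0.01 mol/L in DMSO, kept at −20°C under subdued light. Cells get 1–12.5 µmol/L or equal-volume DMSO, in triplicate, for 48 h. Growth index is mean treated OD over mean control OD, plotted against concentration. Maximal inhibition comes by nonlinear regression from plots of 2–3 independent experiments.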
# 786-O cancer = assay: Growth inhibition assay; type: cell-based, human; details: for efficacy (maximum growth inhibition observed): 48 h, 1 to 12.5 µmol/L
# In short: as §1
# HK-2 normal = assay: Growth inhibition assay; type: cell-based, human; details: 48 h; for efficacy (maximum growth inhibition observed): 1 to 12.5 µmol/L; for EC50: read-out: potency (EC50, concentration needed to induce half maximal efficacy)
# In short: as §1
# RTC91696 normal = assay: Growth inhibition assay; type: cell-based, human; details: 48 h; for EC50: read-out: potency (EC50, concentration needed to induce half maximal efficacy); for efficacy (maximum growth inhibition observed): 1 to 12.5 µmol/L
# Caki-1 cancer cell line = assay: Apoptosis assay; type: cell-based, human; details: 10 µmol/L SHetA2, Annexin-V-FITC/PI
# [2] = tested on: RTC 91696 normal cultures; assay: Apoptosis assay; type: cell-based, human; details: maximum 72-hour treatment time and 12.5-µmol/L concentration
# In short: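 Floating cells from the medium are pooled with trypsinised adherent cells, pelleted, and stained with Annexin-V-FITC and PI (Vybrant kit #3). Flow cytometry uses 488 nm excitation and 530/575 nm emission. Cultures are at passage 3, in MEMα with EGF 10 ng/mL, hydrocortisone 5 µg/mL, insulin/transferrin/selenous acid 6.35 µg/mL each, 10% FBS and pen/strep. The apoptotic-quadrant percentage comes from four replicate experiments.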
# PARP-1 and Caspase 3 = assay: Western blot, PARP-1 and Caspase 3 cleavage; type: cell-based, human; details: Caki-1 cultures, 10 µmol/L
# In short: (§2)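 Lysis is in CytoBuster with protease inhibitor cocktail. 100 µg protein is resolved by SDS-PAGE and blotted to nitrocellulose. Blots are probed with mouse monoclonals (Cyclin D1, PARP-1, Caspase 3), then HRP secondary with luminol detection. Stripped blots are reprobed for β-actin or GAPDH as loading control. Solvent-only DMSO cultures serve as control.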
# Cyclin D1 = assay: Western blot, Cyclin D1; type: cell-based, human; details: SHetA2 treatment
# In short: as §2
# Caki-1 cancer [3] = assay: Cell cycle analysis; type: cell-based, human; details: 10 µmol/L, 24 h
# normal HK-2 cell lines = assay: Cell cycle analysis; type: cell-based, human; details: 10 µmol/L, 24 h
# E-Cadherin mRNA = assay: Real-time rtPCR of E-Cadherin in Caki-1 cultures; type: cell-based, human
# In short: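 RNA comes from frozen cell pellets (RNeasy). TaqMan real-time PCR for E-Cadherin and 18S is run in triplicate reactions. Expression is normalised to 18S by ΔΔCt and set relative to solvent-only control cultures at each dose or time point. Three independent experiments.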
# [4] = tested on: NF-κB transcriptional activity; assay: NF-κB luciferase reporter assay in Caki-1; type: cell-based, human
# [5] = tested on: A498 cancer cell line xenograft; assay: A498 xenograft model; type: in vivo; details: 20, 40, or 60 mg/kg/day; data not shown
# mouse embryos = details: animal models; cited from earlier work
# [6] = animal models; cited from earlier work
# [7] = tested on: livers of SHetA2-treated mice; details: previous xenograft model; cited from earlier work
# [8] = tested on: Caki-1 renal cancer xenografts; assay: Caki-1 renal cancer xenograft; details: for tumor-related deaths: 4 in untreated control group
# TA1537 = assay: Bacterial mutation
# five bacterial strains = assay: Bacterial mutation
# [9] = positive control 0.5 µg/plate, −S9
# [10] = RTC91696 normal, single experiments
# [11] = 1.58 µg/plate (0.004 µmol/L), +S9
# [12] = 1.58 µg/plate (0.004 µmol/L), −S9
# [13] = 5.0 µg/plate (0.012 µmol/L), +S9
# [14] = 15.8 µg/plate (0.039 µmol/L), +S9
# [15] = 50 µg/plate (0.125 µmol/L), +S9
# [16] = 158 µg/plate (0.393 µmol/L), +S9
# [17] = 50 µg/plate (0.125 µmol/L), −S9
# [18] = 158 µg/plate (0.393 µmol/L), −S9
# [19] = 500 µg/plate (1.245 µmol/L), +S9
# [20] = 500 µg/plate (1.245 µmol/L), −S9
# [21] = 1581 µg/plate (3.937 µmol/L), +S9
# [22] = 1581 µg/plate (3.937 µmol/L), −S9
# [23] = 5000 µg/plate (12.452 µmol/L), +S9
# [24] = 5000 µg/plate (12.452 µmol/L), −S9
smiles,measurement,setting,value
"Nc1ccc2cc3ccccc3cc2c1 [2AA, reference compound]","number of revertant colonies, Mean","TA1535; positive control 5 µg/plate, +S9",324
same,"number of revertant colonies, Mean",WP2 uvrA; [9],594
same,"number of revertant colonies, Mean","WP2 uvrA; positive control 15 µg/plate, +S9",145
"O=[N+]([O-])c1ccc2c(c1)Cc1ccccc1-2 [2NF, reference compound]","number of revertant colonies, Mean","TA98; positive control 1 µg/plate, −S9",108
"[N-]=[N+]=[N-].[Na+] [NaAZ, reference compound]","number of revertant colonies, Mean",TA100; [9],511
same,"number of revertant colonies, Mean",TA1535; [9],304
CC1(C)CC(C)(C)c2cc(NC(=S)Nc3ccc([N+](=O)[O-])cc3)ccc2S1 [SHetA2],efficacy (maximum growth inhibition observed),"Caki-1 cancer [1]; Caki-1 cancer, 48 h",84.40% ± 3.86%
same,EC50,"Caki-1 cancer [1]; Homo sapiens, CAKI-1, 48 h",4.93 ± 0.22 µM
same,efficacy (maximum growth inhibition observed),786-O cancer,72.00% ± 5.06%
same,efficacy (maximum growth inhibition observed),HK-2 normal; HK-2 normal,51.02% ± 7.07%
same,EC50,HK-2 normal; Homo sapiens,4.5 ± 0.28 µM
same,EC50,RTC91696 normal; Homo sapiens,4.57 ± 0.49 µM
same,efficacy (maximum growth inhibition observed),RTC91696 normal; [10],36.84% ± 6.80%
same,percentage of cells in the quadrant corresponding to apoptosis,Caki-1 cancer cell line,increased the percentage of Caki-1 cancer cells
same,induction of apoptosis in normal cells,[2],did not induce apoptosis
same,time to cleavage of PARP-1 and Caspase 3,PARP-1 and Caspase 3,≤ 16 h
same,time to decreased expression of Cyclin D1,Cyclin D1,≤ 1 h
same,percentages of cells in the G0-G1 phase of the cell cycle,Caki-1 cancer [3],increased the percentages of cells in the G0-G1 phase
same,percentages of cells in the G0-G1 phase of the cell cycle,normal HK-2 cell lines,increased the percentages of cells in the G0-G1 phase
same,time to upregulation of E-Cadherin mRNA,E-Cadherin mRNA,≤ 1 h
same,induction of E-Cadherin steady-state mRNA,E-Cadherin mRNA; 4 hours of treatment,20 fold
same,induction of E-Cadherin steady-state mRNA,E-Cadherin mRNA; 24 hours of treatment,60 fold
same,time to inhibition of NF-κB activity,[4]; 10 µmol/L SHetA2,≤ 30 min
same,tumor necrosis factor α induced NF-κB transcriptional activity,"[4]; 10 µmol/L SHetA2, 20 ng/mL TNFα, 4 or 8 h",significantly inhibited
same,sensitivity of A498 xenograft,[5],did not exhibit significant sensitivity
same,teratogenicity,mouse embryos,did not induce skin irritancy or teratogenicity
same,skin irritancy,[6],did not induce skin irritancy or teratogenicity
same,"liver damage (necrosis, fatty changes, inflammation in portal tracts)",[7],no liver damage
same,tumor-related deaths,[8]; 20 mg/kg/day oral,3
same,tumor-related deaths,[8]; 40 mg/kg/day oral,6
same,maximal growth inhibition of xenograft tumors,"[8]; 60 mg/kg/day oral for 30 days, day 34 (23rd day of treatment)",36%
same,tumor-related deaths,[8]; 60 mg/kg/day oral,6
same,body weight of the animals compared with the control group,"[8]; 20, 40, 60 mg/kg/day oral for 30 days",None of the treatment concentrations altered the body weight
same,reduction of xenograft tumor sizes,[8]; 20 and 40 mg/kg/day oral for 30 days,not statistically significant
same,"number of revertant colonies, Mean",TA98; [11],48
same,"number of revertant colonies, Mean",TA98; [12],16
same,"number of revertant colonies, Mean",TA98; [13],45
same,"number of revertant colonies, Mean",TA98; [14],52
same,"number of revertant colonies, Mean",TA98; [15],49
same,"number of revertant colonies, Mean",TA98; [16],12
same,"number of revertant colonies, Mean",TA100; [11],136
same,"number of revertant colonies, Mean",TA100; [12],136
same,"number of revertant colonies, Mean",TA100; [13],124
same,"number of revertant colonies, Mean",TA100; [14],171
same,"number of revertant colonies, Mean",TA1535; [15],15
same,"number of revertant colonies, Mean",TA1535; [17],19
same,"number of revertant colonies, Mean",TA1535; [16],20
same,"number of revertant colonies, Mean",TA1535; [18],26
same,"number of revertant colonies, Mean",TA1535; [19],22
same,"number of revertant colonies, Mean",TA1535; [20],18
same,"number of revertant colonies, Mean",TA1535; [21],19
same,"number of revertant colonies, Mean",TA1535; [22],21
same,"number of revertant colonies, Mean",TA1535; [23],22
same,"number of revertant colonies, Mean",TA1535; [24],16
same,"number of revertant colonies, Mean",TA1537; [11],23
same,"number of revertant colonies, Mean",TA1537; [12],9
same,"number of revertant colonies, Mean",TA1537; [13],21
same,"number of revertant colonies, Mean",TA1537; [14],21
same,"number of revertant colonies, Mean",WP2 uvrA; [15],27
same,"number of revertant colonies, Mean",WP2 uvrA; [17],17
same,"number of revertant colonies, Mean",WP2 uvrA; [16],18
same,"number of revertant colonies, Mean",WP2 uvrA; [18],14
same,"number of revertant colonies, Mean",WP2 uvrA; [19],22
same,"number of revertant colonies, Mean",WP2 uvrA; [20],18
same,"number of revertant colonies, Mean",WP2 uvrA; [21],17
same,"number of revertant colonies, Mean",WP2 uvrA; [22],10
same,"number of revertant colonies, Mean",WP2 uvrA; [23],13
same,"number of revertant colonies, Mean",WP2 uvrA; [24],12
same,mutagenicity of metabolites (number of revertant colonies),five bacterial strains; preincubation with S9 microsomal fractions,no effect on the number of revertant colonies
same,mutagenicity (increase in revertant colony counts),five bacterial strains; without S9,neither SHetA2 nor SHetA3 induced substantial increases in the revertant colony counts
CCOC(=O)c1ccc(NC(=O)Nc2ccc3c(c2)C(C)(C)CC(C)(C)S3)cc1 [SHetA4],efficacy (maximum growth inhibition observed),"Caki-1 cancer [1]; Caki-1 cancer, 48 h",68.92% ± 6.94%
same,EC50,"Caki-1 cancer [1]; Caki-1 cancer, 48 h",5.07 ± 0.15 µM
same,efficacy (maximum growth inhibition observed),786-O cancer,45.04% ± 4.80%
same,EC50,"786-O cancer; read-out: potency (EC50, concentration needed to induce half maximal efficacy), 48 h",2560 ± 340 nM
same,efficacy (maximum growth inhibition observed),HK-2 normal; HK-2 normal,26.35% ± 0.80%
same,EC50,HK-2 normal; HK-2 normal,5.19 ± 0.25 µM
same,efficacy (maximum growth inhibition observed),RTC91696 normal; [10],39.67% ± 2.52%
same,EC50,RTC91696 normal; [10],7.55 ± 0.51 µM
